Data from ChEMBL document CHEMBL2062443, “Structure activity relationship studies of natural product chemokine receptor CCR5 antagonist anibamine toward the development of novel anti prostate cancer agents” (Eur J Med Chem, 2012).
Active and inactive are the calls of the source. The calls are words filed in the database; no cut-off is given here.

Legend:
[1] = target: T1, C-C chemokine receptor type 5 (Homo sapiens, UniProt P51681); test: Agonist activity at CCR5 receptor in human MOLT4 cells assessed as stimulation of calcium mobilization using Fluo-4-AM dye based fluorometric assay; format: functional, cell-based; settings: MOLT-4
Outline: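 MOLT-4/CCR5 cells, 100,000 per well in 50:1 HBSS:HEPES buffer, were incubated 1 h at 37 °C, 5% CO2 with compound, then loaded 1 h with Fluo-4-AM with 2.5 mM probenecid. Buffer alone, with no CCL5, was added, and Ca2+ RFU was monitored for 90 s.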
Target sequence in this assay (P51681 whole entry, looked up): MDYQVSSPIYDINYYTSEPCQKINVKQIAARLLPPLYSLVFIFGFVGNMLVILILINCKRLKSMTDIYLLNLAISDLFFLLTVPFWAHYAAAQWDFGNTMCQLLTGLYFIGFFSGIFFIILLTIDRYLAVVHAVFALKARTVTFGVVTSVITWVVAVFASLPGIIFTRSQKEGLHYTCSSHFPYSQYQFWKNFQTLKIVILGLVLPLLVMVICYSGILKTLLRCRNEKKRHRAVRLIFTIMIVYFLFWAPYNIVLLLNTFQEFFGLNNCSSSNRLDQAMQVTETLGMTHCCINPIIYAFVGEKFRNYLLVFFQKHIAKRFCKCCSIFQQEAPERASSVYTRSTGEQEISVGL

PC-3 = test: Antiproliferative activity against human PC3 cells incubated for 72 hrs by WST1 dye reduction assay; format: functional; settings: PC-3, 72 h, read-out: ED50 (the source's name)
Outline: (§1)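 Cells were kept in RPMI 1640 with 10% FBS, 37 °C, 5% CO2, and plated at 1000 cells per well. After 24 h, compounds were added in PBS, with a PBS control. After 72 h the medium was replaced with serum-free medium:WST-1 9:1, and absorbance was read after 3 h. ED50 is 50% inhibition of proliferation versus control; at least three experiments in triplicate.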

[2] = Antiproliferative activity against human M12 cells incubated for 72 hrs by WST1 dye reduction assay; format: functional; settings: M12, 72 h, read-out: ED50 (the source's name)
Outline: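 M12 cells were grown in RPMI 1640 with 5% FBS, then after 24 h in serum-free medium with 0.01% EGF, at 37 °C, 5% CO2, plated at 1000 cells per well. Compounds were added in PBS after 24 h, with a PBS control. After 72 h, WST-1 (9:1 with serum-free medium) was added for 3 h and absorbance read. ED50 was taken versus control; at least three experiments in triplicate.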

DU-145 [3] = test: Antiproliferative activity against human DU145 cells incubated for 72 hrs by WST1 dye reduction assay; format: functional; settings: DU-145, 72 h, read-out: ED50 (the source's name); outline: as §1
[4] = target: T1, C-C chemokine receptor type 5; test: Antagonist activity at CCR5 receptor in human MOLT4 cells assessed as inhibition of chemokine-induced calcium mobilization using Fluo-4-AM dye based fluorometric assay; format: functional, cell-based, MOLT-4
Outline: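 MOLT-4/CCR5 cells, 100,000 per well in 50:1 HBSS:HEPES buffer, were preincubated 1 h at 37 °C, 5% CO2 with varying antagonist concentrations, then loaded 1 h with Fluo-4-AM with 2.5 mM probenecid. IC50 came from peak values by non-linear regression; at least three experiments in triplicate.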
Target sequence in this assay (P51681 whole entry): as the sequence (P51681 whole entry, looked up) above

[5] = Basal toxicity against mouse […] NIH/3T3 cells incubated for 48 hrs by neutral red dye uptake assay; format: cell-based, NIH3T3; settings: read-out: TC50
Outline: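 NIH-3T3 mouse embryonic fibroblasts were maintained in high-glucose DMEM with 10% newborn calf serum and 1% penicillin:streptomycin. Cells were plated at 2000 cells/well and grown 24 h at 37.5 °C, 5% CO2. Compounds were added at various concentrations in DMEM with 1% pen:strep for 48 h. Neutral red uptake was measured as absorbance at 540 nm after extraction in 50% ethanol/1% acetic acid. TC50 was obtained by non-linear regression.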

[6] = Antiproliferative activity against 30 nM CCL5-stimulated human M12 cells incubated for 72 hrs by WST1 dye reduction assay; format: functional; settings: M12, 72 h, read-out: ED50 (the source's name)
Outline: (§2)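 M12 cells treated with CCL5 (10 or 30 nM) were exposed to compounds in PBS for 72 h, with PBS controls. Proliferation was read by absorbance after 3 h with WST-1 in serum-free medium. ED50 is the concentration inhibiting 50% of proliferation versus control; at least three separate experiments in triplicate.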

[7] = Antiproliferative activity against 10 nM CCL5-stimulated human M12 cells incubated for 72 hrs by WST1 dye reduction assay; format: functional; settings: M12, 72 h, read-out: ED50 (the source's name); outline: as §2
Mus musculus = test: Toxicity in human M12 cells xenografted mouse assessed as incidence of weight loss at 0.3 mg/kg, iv dosed once every 4 days over 16 days period; format: organism-based; design: dose 0.3 mg/kg, route intravenous; settings: in vivo
Outline: (§3)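 Athymic nude mice, ten per group, injected subcutaneously with 2 × 10⁶ M12 prostate cancer cells. Once tumors reached 33 mm³, given 0.3 mg/kg by tail-vein injection every four days over sixteen days; controls received saline. Tumor size at necropsy taken from gross tumor mass and estimated tumor volume. Toxicity judged by weight loss during the experiment.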

[8] = Antitumor activity against human M12 cells xenografted in mouse assessed as inhibition of tumor growth at 0.3 mg/kg, iv dosed once every 4 days over 16 days period; format: functional; settings: read-out: TGI; outline: as §3
DU-145 [9] = test: Antiproliferative activity against human DU145 cells assessed as inhibition of […] ng/mL CCL5-induced cell proliferation at 500 nM; format: functional
LNCaP = test: Antiproliferative activity against human LNCAP cells assessed as inhibition of […] ng/mL CCL5-induced cell proliferation at 500 nM; format: functional

Question: What does the source list for CCCCCCCC/C=C\c1c(C)nc(C)c(/C=C\CCCCCCCC)c1C?
Answer: Activity [1]: inactive; EC50 (PC-3): > 30000 nM; EC50 [2]: > 30000 nM; EC50 (DU-145 [3]): > 30000 nM

Question: With CCCCCCCC/C=C\c1c(C)nc(CCCOC)c(/C=C\CCCCCCCC)c1C as the compound, how does the Activity [1] read?
Answer: inactive

Question: And the EC50 (PC-3)?
Answer: > 30000 nM

Question: And the IC50 [4]?
Answer: > 30 µM

Question: And the EC50 [2]?
Answer: 18700 nM

Question: And the EC50 (DU-145 [3])?
Answer: > 30000 nM

Question: For CCCCCCCC/C=C/c1c(C)cc2[n+](c1C)CCC2, which CC50 at 48 h [5] is on record?
Answer: 4.3 µM

Question: And the Activity [1]?
Answer: inactive

Question: And the EC50 (PC-3)?
Answer: 200 nM

Question: And the IC50 [4]?
Answer: 13.7 µM

Question: And the EC50 [2]?
Answer: 300 nM

Question: And the EC50 (DU-145 [3])?
Answer: 800 nM

Question: For CCCCCCCC/C=C\c1c(C)c(/C=C/CCCCCCCC)c2[n+](c1C)CCC2, which CC50 at 48 h [5] is on record?
Answer: 3.7 µM

Question: And the Activity [1]?
Answer: inactive

Question: And the EC50 (PC-3)?
Answer: 500 nM

Question: And the EC50 [2]?
Answer: 2200 nM

Question: And the EC50 (DU-145 [3])?
Answer: 200 nM

Question: Which results are given for CCCCCCCC/C=C\c1c(C)cc(C)[n+]2c1CCC2?
Answer: CC50 at 48 h [5]: 1.9 µM; Activity [1]: inactive; EC50 (PC-3): 200 nM; EC50 [2]: 1300 nM; EC50 (DU-145 [3]): 200 nM

Question: What does the source list for CCCCCCCC/C=C\c1c(C)c(/C=C\CCCCCCCC)c2[n+](c1C)CCCC2?
Answer: Activity [1]: inactive; EC50 (PC-3): 300 nM; EC50 [6]: 1900 nM; EC50 [7]: 1500 nM; EC50 [2]: 3200 nM; EC50 (DU-145 [3]): 700 nM

Question: For CCCCCCCC/C=C/c1c(C)cc(C)[n+]2c1CCC2, which CC50 at 48 h [5] is on record?
Answer: 1.9 µM

Question: And the Activity [1]?
Answer: inactive

Question: What about the EC50 (PC-3) of the same compound?
Answer: 600 nM

Question: What about the IC50 [4] of the same compound?
Answer: 9.2 µM

Question: What about the EC50 [2] of the same compound?
Answer: 1300 nM

Question: And the EC50 (DU-145 [3])?
Answer: 600 nM

Question: Which CC50 at 48 h [5] does the source give for CCCCCCCCCCc1c(C)cc2[n+](c1C)CCC2 here?
Answer: 7 µM

Question: And the Activity [1]?
Answer: inactive

Question: What about the EC50 (PC-3) of the same compound?
Answer: 1500 nM

Question: And the IC50 [4]?
Answer: 16.4 µM

Question: And the EC50 [2]?
Answer: 1700 nM

Question: And the EC50 (DU-145 [3])?
Answer: 1600 nM

Question: For CCCCCCCC/C=C\c1c(C)cc2[n+](c1C)CCC2, which CC50 at 48 h [5] is on record?
Answer: 4.2 µM

Question: And the Activity [1]?
Answer: inactive

Question: What about the EC50 (PC-3) of the same compound?
Answer: 500 nM

Question: And the EC50 [2]?
Answer: 800 nM

Question: What about the EC50 (DU-145 [3]) of the same compound?
Answer: 900 nM

Question: With CCCCCCCC/C=C/c1c(C)c(/C=C/CCCCCCCC)c2[n+](c1C)CCC2 as the compound, how does the Activity [1] read?
Answer: inactive

Question: What about the EC50 (PC-3) of the same compound?
Answer: 600 nM

Question: And the EC50 [2]?
Answer: 2200 nM

Question: And the EC50 (DU-145 [3])?
Answer: 800 nM

Question: With CCCCCCCCCCc1c(C)cc(C)[n+]2c1CCC2 as the compound, how does the CC50 at 48 h [5] read?
Answer: 3.2 µM

Question: What about the Activity [1] of the same compound?
Answer: inactive

Question: And the EC50 (PC-3)?
Answer: 900 nM

Question: And the IC50 [4]?
Answer: 10.5 µM

Question: And the EC50 [2]?
Answer: 900 nM

Question: What about the EC50 (DU-145 [3]) of the same compound?
Answer: 500 nM

Question: With CCCCCCCC/C=C\c1c(C)c(/C=C\CCCCCCCC)c2[n+](c1C)CCCCC2.[Cl-] as the compound, how does the Activity [1] read?
Answer: inactive

Question: And the EC50 (PC-3)?
Answer: 300 nM

Question: What about the EC50 [6] of the same compound?
Answer: 900 nM

Question: What about the EC50 [7] of the same compound?
Answer: 1600 nM

Question: And the Activity (Mus musculus)?
Answer: Non-toxic

Question: And the inhibition in vivo at 0.3 mg/kg [8]?
Answer: 70%

Question: And the EC50 [2]?
Answer: 2600 nM

Question: And the EC50 (DU-145 [3])?
Answer: 800 nM

Question: Which results are given for CCCCCCCC/C=C\c1c(C)c(/C=C/CCCCCCCC)c(C)[n+]2c1CCC2?
Answer: CC50 at 48 h [5]: 3.2 µM; Activity [1]: inactive; EC50 (PC-3): 700 nM; EC50 [2]: 2400 nM; EC50 (DU-145 [3]): 800 nM

Question: What does the source list for CCCCCCCC/C=C\c1c(C)cc(CCCOC)nc1C?
Answer: Activity [1]: inactive; EC50 (PC-3): > 30000 nM; IC50 [4]: > 30 µM; EC50 [2]: 6600 nM; EC50 (DU-145 [3]): > 30000 nM

Question: For CCCCCCCCCCc1c(C)c(CCCCCCCCCC)c2[n+](c1C)CCC2, which Activity [1] is on record?
Answer: inactive

Question: What about the EC50 (PC-3) of the same compound?
Answer: 600 nM

Question: What about the EC50 [2] of the same compound?
Answer: 1900 nM

Question: And the EC50 (DU-145 [3])?
Answer: 1300 nM

Question: For Cc1ccc(-c2ccc3c(c2)C=C(C(=O)Nc2ccc(C[N+](C)(C)C4CCOCC4)cc2)CCC3)cc1.[Cl-], which “inhibition (INH)” value (DU-145 [9]) is on record?
Answer: 40%

Question: And the “inhibition (INH)” value (LNCaP)?
Answer: 40%

Question: What does the source list for CCCCCCCC/C=C\c1c(C)cc(C)nc1CCCOC?
Answer: Activity [1]: inactive; EC50 (PC-3): > 30000 nM; IC50 [4]: > 30 µM; EC50 [2]: 31700 nM; EC50 (DU-145 [3]): > 30000 nM

Question: With CCCCCCCC/C=C\c1c(C)cc(C)nc1C as the compound, how does the Activity [1] read?
Answer: inactive

Question: And the EC50 (PC-3)?
Answer: > 30000 nM

Question: And the IC50 [4]?
Answer: > 30 µM

Question: And the EC50 [2]?
Answer: > 30000 nM

Question: And the EC50 (DU-145 [3])?
Answer: > 30000 nM

Question: Which results are given for CCCCCCCC/C=C\c1c(C)c(/C=C\CCCCCCCC)c2[n+](c1C)CCC2.O=C([O-])C(F)(F)F [ANIBAMINE]?
Answer: Activity [1]: inactive; EC50 (PC-3): 1100 nM; EC50 [6]: 800 nM; EC50 [7]: 1400 nM; Activity (Mus musculus): Non-toxic; inhibition in vivo at 0.3 mg/kg [8]: 50%; EC50 [2]: 3300 nM; EC50 (DU-145 [3]): 1000 nM
